{"source": "ChEMBL document CHEMBL4433267", "about": "“Symmetry-based ligand design and evaluation of small molecule inhibitors of programmed cell death-1/programmed death-ligand 1 interaction” (Bioorg Med Chem Lett, 2019)", "key": {"[1]": {"target": "Programmed cell death protein 1/Programmed cell death 1 ligand 1 (Homo sapiens, UniProt Q9NZQ7)", "sequence (Q15116 whole entry)": "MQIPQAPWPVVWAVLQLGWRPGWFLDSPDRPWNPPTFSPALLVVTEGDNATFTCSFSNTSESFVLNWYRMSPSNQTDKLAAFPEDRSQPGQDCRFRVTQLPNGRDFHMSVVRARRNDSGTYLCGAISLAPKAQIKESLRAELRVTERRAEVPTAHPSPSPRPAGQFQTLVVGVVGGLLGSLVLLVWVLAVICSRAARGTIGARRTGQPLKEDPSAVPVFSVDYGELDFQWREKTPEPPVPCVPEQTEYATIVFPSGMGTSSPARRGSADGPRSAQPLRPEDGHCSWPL", "sequence (Q9NZQ7 whole entry)": "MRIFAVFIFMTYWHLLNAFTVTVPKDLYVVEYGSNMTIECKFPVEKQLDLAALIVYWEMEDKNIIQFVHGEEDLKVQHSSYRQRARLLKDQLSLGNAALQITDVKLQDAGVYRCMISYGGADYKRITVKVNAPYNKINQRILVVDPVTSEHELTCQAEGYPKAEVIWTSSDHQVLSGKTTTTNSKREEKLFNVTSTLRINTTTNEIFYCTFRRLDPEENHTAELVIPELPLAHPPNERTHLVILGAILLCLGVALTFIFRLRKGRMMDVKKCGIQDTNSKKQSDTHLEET", "test": "Inhibition of human PDL1 expressed in CHO-K1 cells co-expressing aAPC assessed as reduction in PDL1 interaction with human PD1 expressed in Jurkat T cells incubated for 18 hrs by Bio-Glo reagent based luminescence assay", "assay_type": "cell-based", "method_in_brief": "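In the PD-1/PD-L1 blockade bioassay, activity is expressed as EC50, with anti-PD-1 antibody as positive control.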"}, "[2]": {"target": "T1, Programmed cell death 1 ligand 1 (Homo sapiens, UniProt Q9NZQ7)", "T1 sequence (Q9NZQ7 whole entry)": "as above", "test": "Binding affinity to FC-tagged human PDL1 by SPR assay", "method_in_brief": "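Surface plasmon resonance against hPD-L1, reported as equilibrium dissociation constant (K_D).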"}, "[3]": {"target": "T1, Programmed cell death 1 ligand 1", "test": "Induction of Flag-tagged human PDL1 dimerization assessed as shortening of retention time of PD-L1 at 12 uM incubated for 10 mins by size-exclusion chromatography"}, "Homo sapiens": {"species_on_record": "Homo sapiens", "test": "Induction of IFN-gamma secretion in human CD4+ T cells in presence of dendritic cells incubated for 7 days by AlphaLISA based mixed lymphocyte reaction assay", "assay_type": "functional, cell-based", "method_in_brief": "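CD4+ T cells were cultured 7 days, either alone or with monocyte-derived dendritic cells, with or without test agent; anti-PD-1 antibody was run as comparator. IFN-γ in culture supernatants was measured as the activation read-out. Mean ± SD is from experiments in triplicate.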"}}, "note": "Calls of active or inactive are those of the source. The rule behind the calls is not given here.", "data": [{"compound": "Cc1c(COc2cccc(OCc3cncc(C#N)c3)c2)cccc1-c1cccc(COc2ccc(CN[C@H](CO)C(=O)O)c(OCc3cncc(C#N)c3)c2)c1C", "values": [{"measurement": "EC50", "setting": "[1]", "result": "> 100000", "unit": "nM"}, {"measurement": "Kd", "setting": "[2]", "result": 3.7, "unit": "nM"}]}, {"compound": "Cc1ccccc1-c1cccc(COc2ccc(CN[C@H](CO)C(=O)O)c(OCc3cncc(C#N)c3)c2)c1C", "values": [{"measurement": "Kd", "setting": "[2]", "result": 3, "unit": "nM"}]}, {"compound": "Cc1c(COc2ccc(CN[C@H](CO)C(=O)O)c(OCc3cncc(C#N)c3)c2)cccc1-c1cccc(COc2ccc(CN[C@H](CO)C(=O)O)c(OCc3cncc(C#N)c3)c2)c1", "values": [{"measurement": "EC50", "setting": "[1]", "result": 8400, "unit": "nM"}, {"measurement": "Kd", "setting": "[2]", "result": 0.2, "unit": "nM"}]}, {"compound": "COc1cc(OCc2cccc(-c3cccc(COc4ccc(CN[C@H](CO)C(=O)O)c(OCc5cncc(C#N)c5)c4)c3C)c2C)ccc1CN[C@H](CO)C(=O)O", "values": [{"measurement": "EC50", "setting": "[1]", "result": 9500, "unit": "nM"}, {"measurement": "Kd", "setting": "[2]", "result": 0.21, "unit": "nM"}]}, {"compound": "Cc1c(COc2ccc(CN[C@H](CO)C(=O)O)cc2)cccc1-c1cccc(COc2ccc(CN[C@H](CO)C(=O)O)c(OCc3cncc(C#N)c3)c2)c1C", "values": [{"measurement": "Kd", "setting": "[2]", "result": 0.29, "unit": "nM"}]}, {"compound": "Cc1c(COc2ccc(CN[C@H](CO)C(=O)O)c(OCc3cncc(C#N)c3)c2)cccc1-c1ccccc1", "values": [{"measurement": "EC50", "setting": "[1]", "result": "> 30000", "unit": "nM"}, {"measurement": "Kd", "setting": "[2]", "result": 1.1, "unit": "nM"}]}, {"compound": "Cc1c(COc2ccc(CN[C@H](CO)C(=O)O)c(OCc3cncc(C#N)c3)c2)cccc1-c1cccc(COc2ccc(CN[C@H](CO)C(=O)O)c(OCc3cncc(C#N)c3)c2)c1C", "values": [{"measurement": "Activity", "setting": "[3]", "result": "Active"}, {"measurement": "EC50", "setting": "[1]", "result": 1000, "unit": "nM"}, {"measurement": "Activity", "setting": "Homo sapiens", "result": "Dose-dependent effect"}, {"measurement": "Kd", "setting": "[2]", "result": 0.019, "unit": "nM"}]}]}
